# The M2OR odorant receptor database
# Biological target: T1, UniProt L7MU75
# T1 sequence (whole entry): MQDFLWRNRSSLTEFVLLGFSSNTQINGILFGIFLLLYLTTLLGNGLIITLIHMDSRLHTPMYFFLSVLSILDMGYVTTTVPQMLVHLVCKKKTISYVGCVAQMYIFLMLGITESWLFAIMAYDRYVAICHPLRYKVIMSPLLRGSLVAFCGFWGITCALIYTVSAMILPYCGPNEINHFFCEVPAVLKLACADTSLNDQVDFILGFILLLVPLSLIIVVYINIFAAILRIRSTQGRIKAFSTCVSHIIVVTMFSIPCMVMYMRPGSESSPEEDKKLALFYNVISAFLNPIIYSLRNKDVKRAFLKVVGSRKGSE
# Conditions: stereoisomer not certain
# Procedure, shortened: (§1)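 Transient luciferase assays in mammalian cell lines were common, though methods varied by source. The values come from published papers and their supplementary material, with extra details from the original authors when needed. Responsive refers to a measured signal the original authors judged statistically different from baseline, and non-responsive (inactive) to the remainder.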
# 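Note: active if original authors judged signal statistically different from baseline.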
row,SMILES,odorant receptor agonist call
1,O=C(OCc1ccccc1)c1ccccc1O,inactive
2,CCCCCO,inactive
3,O=C([O-])CCCCCCC(=O)[O-].[H+].[H+],inactive
4,CCCC(C)=O,inactive
5,O=C([O-])CCCCCCCC(=O)[O-].[H+].[H+],inactive
6,O=C(O)CCCCCBr,inactive
7,CCC(C(=O)O)c1ccccc1 (stereo not given),inactive
8,CCCCCCC(=O)[O-].[H+],inactive
9,O=C(O)CCCCCCCCC(=O)O,inactive
10,CCCO,inactive

# Biological target: T2, UniProt L7N0P5
# T2 sequence (whole entry): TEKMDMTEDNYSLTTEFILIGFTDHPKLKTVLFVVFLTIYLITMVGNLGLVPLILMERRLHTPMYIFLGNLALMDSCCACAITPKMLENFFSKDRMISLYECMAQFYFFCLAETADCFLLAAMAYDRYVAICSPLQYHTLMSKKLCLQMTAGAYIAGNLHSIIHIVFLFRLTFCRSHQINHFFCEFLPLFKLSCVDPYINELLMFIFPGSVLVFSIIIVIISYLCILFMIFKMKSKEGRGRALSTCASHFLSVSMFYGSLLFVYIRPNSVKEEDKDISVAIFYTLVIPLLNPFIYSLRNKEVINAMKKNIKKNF
# Conditions: stereoisomer not certain
# Procedure, shortened: as §1
row,SMILES,odorant receptor agonist call
1,Cc1cncc(C)n1,active
2,CCc1nccnc1C(C)=O,active
3,CC1CCc2nccnc21 (stereo not given),active
4,COc1nccnc1CC(C)C,active
5,CCc1cnc(C)c(C)n1,inactive
6,CC1=NC(C)C(C)S1 (stereo not given),active
7,CCc1nccnc1C,active
8,CC(=O)c1cnccn1,active
9,Cc1cnc(C)cn1,active
10,C=Cc1cnccn1,active
11,CC(=O)c1nccnc1C,active
12,CCc1nccnc1OC,active
13,Cc1cnc(C)c(C)n1,active
14,Cc1cnccn1,active
15,COC1=C(C)OC(C)C1=O (stereo not given),inactive
